A selection: hits, their analogues and other compounds. The true share with any hit is near 2.3%.
ABCB1 block = ABCB1 efflux pump inhibitors, primary screen, cell-based, multiplex, flow cytometry, ABCG2 counter-screen | 0.067% of 190,000 active | CCRF-Adr cells, JC-1 efflux | inhibition, % at 6.6 µM | ATP-dependent translocase ABCB1 (Homo sapiens), P08183; in the data active = inhibition above about 40%;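 also: higher value means more JC-1 retained so stronger ABCB1 efflux block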
Target sequence (P08183 whole entry, looked up): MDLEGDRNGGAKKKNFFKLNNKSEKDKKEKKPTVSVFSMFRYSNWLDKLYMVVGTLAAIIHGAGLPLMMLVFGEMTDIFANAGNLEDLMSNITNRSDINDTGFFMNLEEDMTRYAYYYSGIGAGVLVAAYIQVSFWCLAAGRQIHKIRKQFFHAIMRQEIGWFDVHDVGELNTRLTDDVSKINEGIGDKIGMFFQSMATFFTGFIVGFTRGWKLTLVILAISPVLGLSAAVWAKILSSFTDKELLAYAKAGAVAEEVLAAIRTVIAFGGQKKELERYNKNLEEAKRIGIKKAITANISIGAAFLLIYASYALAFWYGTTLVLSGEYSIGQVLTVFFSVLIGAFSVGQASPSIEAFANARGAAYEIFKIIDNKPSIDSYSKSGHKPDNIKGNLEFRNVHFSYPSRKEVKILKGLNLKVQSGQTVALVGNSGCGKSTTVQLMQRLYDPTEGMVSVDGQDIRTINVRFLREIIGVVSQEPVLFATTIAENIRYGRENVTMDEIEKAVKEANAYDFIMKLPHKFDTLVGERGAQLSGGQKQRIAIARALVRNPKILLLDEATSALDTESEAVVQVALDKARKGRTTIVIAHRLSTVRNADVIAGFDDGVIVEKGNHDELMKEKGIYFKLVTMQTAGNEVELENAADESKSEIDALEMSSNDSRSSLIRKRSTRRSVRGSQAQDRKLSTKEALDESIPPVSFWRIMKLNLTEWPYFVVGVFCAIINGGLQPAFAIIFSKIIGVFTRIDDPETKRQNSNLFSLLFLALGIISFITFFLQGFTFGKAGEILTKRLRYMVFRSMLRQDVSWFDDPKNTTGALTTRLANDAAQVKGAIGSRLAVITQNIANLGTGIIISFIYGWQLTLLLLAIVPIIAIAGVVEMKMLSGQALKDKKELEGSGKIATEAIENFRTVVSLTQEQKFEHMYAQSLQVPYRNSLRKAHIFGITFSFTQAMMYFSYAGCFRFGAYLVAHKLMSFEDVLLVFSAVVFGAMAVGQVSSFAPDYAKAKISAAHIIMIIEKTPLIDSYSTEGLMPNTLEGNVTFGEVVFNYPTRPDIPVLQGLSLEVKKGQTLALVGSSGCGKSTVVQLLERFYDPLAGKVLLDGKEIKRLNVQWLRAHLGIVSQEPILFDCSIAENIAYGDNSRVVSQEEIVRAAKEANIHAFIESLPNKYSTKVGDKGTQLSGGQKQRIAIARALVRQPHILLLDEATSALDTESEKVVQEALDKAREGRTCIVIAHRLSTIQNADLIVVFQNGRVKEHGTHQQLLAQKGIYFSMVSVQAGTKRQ
MEKK2 mut-MEK5 = MEK5 binding signal on mutant MEKK2 PB1, primary screen, biochemical, multiplex bead flow cytometry, Alexa488-MEK5 | Alexa488-MEK5 binding to MEKK2 mutant | percent response, % at 10 µM | 0.35% of 290,000 active | AID 1530, 2009; in the data active = percent response above about 24%, passing the limit was not always enough
MEKK2wt PB1 HTS = modulators of MEK5 binding to wildtype MEKK2, primary screen, biochemical, multiplex bead flow cytometry, Alexa488-MEK5; Mitogen-activated protein kinase kinase kinase 2 (Homo sapiens), Q9Y2U5; Alexa488-MEK5 binding to MEKK2 WT; actives lie on both sides; binding response (% of control), % at 10 µM; 1.1% of 290,000 active; AID 1531, 2009; in the data active = binding response below about 67% or above about 130%
MEKK3 PB1 HTS = modulators of MEKK3-MEK5 PB1 binding, primary screen, biochemical, wildtype MEKK3, multiplex bead flow cytometry, Alexa488-MEK5 | Mitogen-activated protein kinase kinase kinase 3 (Homo sapiens), Q99759 | bead-based flow cytometry, Alexa488-MEK5 binding to MEKK3; actives lie on both sides; 0 = blocked by unlabeled MEK5, 100 = vehicle | binding response (% of control), % at 10 µM | 1.4% of 290,000 active | AID 1529, 2009;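 active = binding response more than 3 SD above or below the average of its plate-row segment, actives on both sides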;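 also: Alexa488 bead fluorescence after subtracting the streptavidin-only scavenger bead signal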
ABCG2 inh = ABCG2 efflux pump inhibitors, primary screen, multiplex with ABCB1, IgMXP3 cells, flow cytometry | inhibition, % at 6.6 µM | AID 1325, 2008 | JC-1 efflux | Broad substrate specificity ATP-binding cassette transporter ABCG2 (Homo sapiens), Q9UNQ0 | 0.1% of 190,000 active;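 active = inhibition above 80%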
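Test system: IgMXP3 (ABCG2) plus far-red-tagged CCRF-Adr (ABCB1) cells. Reagent: JC-1 dye as substrate. Timing: 10 min exposure at 25 °C with rotation, no wash. Measured by: flow cytometric JC-1 green MFI at 530 nm. Read-out: percent efflux inhibition, scaled nicardipine 100% to DMSO 0%. Control set: nicardipine and DMSO wells.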
MEKK2wt confirm = modulators of MEK5 binding to wildtype MEKK2, confirmation, biochemical, single concentration, multiplex bead flow cytometry; shares compounds with MEKK3 PB1 HTS; Alexa488-MEK5 binding to MEKK2 WT; actives lie on both sides; binding response (% of control), % at 10 µM; 2.4% of 5,900 active; AID 1892, 2009; in the data active = binding response below about 16% or above about 210%; inactive = in between
MEKK2mut-MEK5 = mutant MEKK2 PB1-MEK5 binding signal retest – biochemical, single concentration, multiplex bead flow cytometry, confirmation; shares compounds with MEKK3 PB1 HTS; Alexa488-MEK5 binding to MEKK2 mutant; percent response, % at 10 µM; 2% of 5,900 active; in the data active = percent response mostly above about 71%, no sharp cut-off; inactive = mostly below about 38%;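 also: higher means compound restores mutant binding toward wildtype level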
MEKK3-MEK5 inh = MEKK3 wild-type PB1 binding to MEK5, inhibitors, confirmation, biochemical, bead multiplex flow cytometry, single concentration, wildtype | shares compounds with MEKK3 PB1 HTS | Alexa488-MEK5 binding to MEKK3; active compounds read low | binding response (% of control), % at 10 µM | 1.8% of 5,900 active;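 active = binding response below 72% of control, or above a set upper limit, though filed actives all read lower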;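 also: lower values mean stronger disruption of MEK5 binding to MEKK3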
Each line names hits and unclear results; the compound was inactive in the other large screens (follow-up assays come after a bar, where shown); [ ] = dose if it differs, or a comment.

S=C(Nc1ccc(Cl)cc1)NC1CC2CCC(C1)N2Cc1ccccc1 (configuration not stated)	MEKK2wt PB1 HTS 156 | MEKK2wt confirm inactive | MEKK2mut-MEK5 inactive | MEKK3-MEK5 inh inactive
CN1c2ccccc2-c2nc3ccccc3n2C1c1cccs1 (configuration not stated)	MEKK3 PB1 HTS 181 | MEKK2wt confirm inactive | MEKK2mut-MEK5 inactive | MEKK3-MEK5 inh inactive
COc1ccc(C)cc1N(CC(=O)NCCSCc1ccco1)S(=O)(=O)c1ccc(C)cc1	none (no result: ABCB1 block, ABCG2 inh)
O=C(NC1CCS(=O)(=O)C1)c1ccc(N2CCCCC2)c([N+](=O)[O-])c1 (configuration not stated)	none (no result: ABCB1 block, ABCG2 inh)
COc1ccc(C(=O)CCN2CCN(c3ccccc3OC)CC2)cc1	none
CN(C(=O)c1ccc(-c2nn(C)c(=O)c3ccccc23)cc1)C1CCCCC1	none (no result: ABCB1 block, ABCG2 inh)
CCOc1ccc(Cl)cc1CSc1ncn[nH]1	MEKK2wt PB1 HTS 1.0[inhibitor], MEKK3 PB1 HTS 1.0[inhibitor] | MEKK2wt confirm inactive | MEKK2mut-MEK5 inactive | MEKK3-MEK5 inh inactive
Cc1nc2ccccc2c2oc(C(=O)N3CCN(C4CCCCC4)CC3)cc12	none
CN(CC(=O)NCc1ccncc1)S(=O)(=O)c1ccc2ccccc2c1	MEKK3 PB1 HTS 129.0 | MEKK2wt confirm inactive | MEKK2mut-MEK5 inactive | MEKK3-MEK5 inh inactive
O=C(O)c1ccc(CN2C(=O)CSC2=S)cc1	MEKK3 PB1 HTS 124 | MEKK2wt confirm inactive | MEKK2mut-MEK5 inactive | MEKK3-MEK5 inh inactive
COc1ccc(-c2cc(Cl)cc3c(=O)c4ccccc4n(C)c23)cc1F	MEKK2wt PB1 HTS 66[inhibitor] (no result: ABCB1 block, ABCG2 inh) | MEKK2wt confirm inactive | MEKK2mut-MEK5 inactive | MEKK3-MEK5 inh inactive
CC(C)C(=O)c1ccc(O)c(O)c1	MEKK3 PB1 HTS 70[inhibitor] (no result: ABCB1 block, ABCG2 inh) | MEKK2wt confirm inactive | MEKK2mut-MEK5 inactive | MEKK3-MEK5 inh inactive
CC1(C)CC[C@]2(C(=O)O)CC[C@]3(C)C(=CCC4[C@@]5(C)CC[C@H](O)C(C)(C)C5CC[C@]43C)C2C1 (some centres not stated)	none
Cc1cc(Cl)ccc1NC(=S)NCc1ccccc1Cl	MEKK3 PB1 HTS 128.0 | MEKK2wt confirm inactive | MEKK2mut-MEK5 inactive | MEKK3-MEK5 inh inactive
CCOC(=O)C(=NC(C)(C)C)NNc1cc(Cl)ccc1Cl	none
Cc1ccc(N(CC(O)CN2C(=O)NC(C)(C)C2=O)S(=O)(=O)c2ccc(C)cc2)cc1 (configuration not stated)	none (no result: ABCB1 block, ABCG2 inh)
O=C(COC(=O)/C=C/c1cccs1)NC(=O)Cc1ccccc1	MEKK3 PB1 HTS 138 | MEKK2wt confirm inactive | MEKK2mut-MEK5 inactive | MEKK3-MEK5 inh inactive
CN1CCN(Cc2ccc(Sc3ccc(Cl)cc3)c([N+](=O)[O-])c2)CC1	MEKK2wt PB1 HTS 157.0 | MEKK2wt confirm inactive | MEKK2mut-MEK5 inactive | MEKK3-MEK5 inh inactive
Cc1c(C(=O)N(CCC#N)c2ccccc2)sc2nc3n(c(=O)c12)CCCC3	none (no result: ABCB1 block, ABCG2 inh)
Cn1c(/C=C(\C#N)C(N)=S)ccc1-c1ccc(Br)cc1	MEKK2wt PB1 HTS 62.0[inhibitor] | MEKK2wt confirm inactive | MEKK2mut-MEK5 inactive | MEKK3-MEK5 inh inactive
O=C(Nc1ccccc1)C1=C(c2ccccc2)S(=O)(=O)CCS1(=O)=O	MEKK2wt PB1 HTS 8.0[inhibitor], MEKK3 PB1 HTS 6.0[inhibitor] | MEKK2wt confirm inactive | MEKK2mut-MEK5 inactive | MEKK3-MEK5 inh inactive
O=C(CSc1nc(O)c(Cc2ccccc2)c(=O)[nH]1)N1CCOCC1	MEKK3 PB1 HTS 131.0 (no result: ABCB1 block, ABCG2 inh) | MEKK2wt confirm inactive | MEKK2mut-MEK5 inactive | MEKK3-MEK5 inh inactive
O=C(O)C(Cc1c[nH]c2ccccc12)NS(=O)(=O)c1ccc2ccccc2c1 (configuration not stated)	none
C/C(=N/NC(=O)c1cc(-c2ccccc2)nc2c(Cl)cccc12)c1cccnc1	none (no result: ABCB1 block, ABCG2 inh)
Cc1ccc(-c2nc(NCCN3CCOCC3)c3ccccc3n2)cc1	MEKK3 PB1 HTS 72.0[inhibitor] | MEKK2wt confirm inactive | MEKK2mut-MEK5 inactive | MEKK3-MEK5 inh inactive
O=C(CN(C(=O)CCC(=O)Nc1nccs1)c1ccc(F)cc1)NCc1ccc(F)cc1	none (no result: ABCB1 block, ABCG2 inh)
CCC(NC(=O)c1cc(COc2ccc(F)cc2Cl)on1)c1ccncc1 (configuration not stated)	none (no result: ABCB1 block, ABCG2 inh)
COc1ccc(NC(=O)c2cc(C)nc3ccccc23)c(OC)c1	none
COc1ccc(/C=C/C(=O)c2ccc3c(c2)OCCO3)cc1[N+](=O)[O-]	MEKK3 PB1 HTS 132 | MEKK2wt confirm inactive | MEKK2mut-MEK5 inactive | MEKK3-MEK5 inh inactive
COc1c(OC)c(O)c2c(=O)cc(-c3c(O)cccc3O)oc2c1OC	none
CC(NS(=O)(=O)c1ccc(F)cc1)C(=O)Nc1ccc2c(c1)OCCO2 (configuration not stated)	none (no result: ABCB1 block, ABCG2 inh)
CSCCC(NS(=O)(=O)c1ccccc1F)C(=O)Nc1cccc(C)n1 (configuration not stated)	none (no result: ABCB1 block, ABCG2 inh)
COc1ccc(C(=O)NCc2nnc(SCC(=O)Nc3ccccc3F)o2)cc1	MEKK2wt PB1 HTS 3.0[inhibitor], MEKK3 PB1 HTS 3.0[inhibitor] | MEKK2wt confirm inactive | MEKK2mut-MEK5 inactive | MEKK3-MEK5 inh inactive
CC1/C(=N/O)CC(c2ccccc2)NC1c1ccccc1 (configuration not stated)	none
COc1ccc(/C=C(/NC(=O)c2ccc(OC)cc2)C(=O)NCCc2c[nH]c3ccccc23)cc1	none
Cn1cc(CCCC(=O)NCc2ccc(F)cc2)c2ccccc21	none (no result: ABCB1 block, ABCG2 inh)
Cc1ccc(NC(=S)NCCCN2CCOCC2)cc1C	none (no result: ABCB1 block, ABCG2 inh)
Cc1c2cnn(CC(=O)NCCCN3CCCCC3)c(=O)c2c(C)n1Cc1ccccc1	MEKK2wt PB1 HTS 137.0 (no result: ABCB1 block, ABCG2 inh) | MEKK2wt confirm inactive | MEKK2mut-MEK5 inactive | MEKK3-MEK5 inh inactive
